ChEMBL document CHEMBL1149217, “3-trifluoromethyl-4-nitro-5-arylpyrazoles are novel K(ATP) channel agonists” (Bioorg Med Chem Lett, 2004)

Key:
[1] = target: Sulfonylurea receptor 1, Kir6.2 (Homo sapiens, UniProt Q09428+Q14654); assay: […] of human KATP (SUR1/Kir6.2) channel expressed in Xenopus oocytes; assay type: functional, cell-based, Oocyte
Procedure, shortened: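 ATP-sensitive K+ currents were recorded by excised-patch clamp from inside-out macropatches pulled from Xenopus oocytes expressing human SUR1/Kir6.2. Values are means of 3-6 experiments.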

[2] = target: T1, Sulfonylurea receptor 1, Kir6.2 (Homo sapiens) (UniProt Q14654+Q09428); assay: Percent maximal agonist response of human KATP (SUR1/Kir6.2) channel expressed in Xenopus oocytes; assay type: functional, cell-based; settings: Oocyte
Procedure, shortened: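 ATP-sensitive K+ currents were recorded by excised-patch clamp from inside-out macropatches pulled from Xenopus oocytes expressing human SUR1/Kir6.2. Compounds were tested across a dose range to give dose–response curves. […] Values are means of 3-6 experiments.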

[3] = target: T1, Sulfonylurea receptor 1, Kir6.2 (Homo sapiens); assay: Percent maximal agonist response of human KATP (SUR1/Kir6.2) channel expressed in Xenopus oocytes at 30 uM; assay type: functional, cell-based; settings: Oocyte
Procedure, shortened: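 Inside-out macropatches were excised from Xenopus oocytes expressing human SUR1/Kir6.2, and ATP-sensitive K+ currents were recorded. […] Means of 3-6 experiments.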

Chain of Sulfonylurea receptor 1, Kir6.2 (Q14654 whole entry): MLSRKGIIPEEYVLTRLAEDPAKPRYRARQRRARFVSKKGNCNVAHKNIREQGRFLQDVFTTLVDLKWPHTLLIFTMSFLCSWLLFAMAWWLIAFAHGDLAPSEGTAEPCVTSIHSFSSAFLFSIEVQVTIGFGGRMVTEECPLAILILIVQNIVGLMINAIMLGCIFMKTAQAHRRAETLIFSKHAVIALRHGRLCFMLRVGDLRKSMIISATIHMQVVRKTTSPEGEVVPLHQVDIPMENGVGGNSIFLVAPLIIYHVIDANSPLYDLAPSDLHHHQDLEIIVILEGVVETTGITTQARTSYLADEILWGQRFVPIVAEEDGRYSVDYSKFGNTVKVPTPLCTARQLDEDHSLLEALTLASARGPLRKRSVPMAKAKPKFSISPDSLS
Chain of Sulfonylurea receptor 1, Kir6.2 (Q09428 whole entry): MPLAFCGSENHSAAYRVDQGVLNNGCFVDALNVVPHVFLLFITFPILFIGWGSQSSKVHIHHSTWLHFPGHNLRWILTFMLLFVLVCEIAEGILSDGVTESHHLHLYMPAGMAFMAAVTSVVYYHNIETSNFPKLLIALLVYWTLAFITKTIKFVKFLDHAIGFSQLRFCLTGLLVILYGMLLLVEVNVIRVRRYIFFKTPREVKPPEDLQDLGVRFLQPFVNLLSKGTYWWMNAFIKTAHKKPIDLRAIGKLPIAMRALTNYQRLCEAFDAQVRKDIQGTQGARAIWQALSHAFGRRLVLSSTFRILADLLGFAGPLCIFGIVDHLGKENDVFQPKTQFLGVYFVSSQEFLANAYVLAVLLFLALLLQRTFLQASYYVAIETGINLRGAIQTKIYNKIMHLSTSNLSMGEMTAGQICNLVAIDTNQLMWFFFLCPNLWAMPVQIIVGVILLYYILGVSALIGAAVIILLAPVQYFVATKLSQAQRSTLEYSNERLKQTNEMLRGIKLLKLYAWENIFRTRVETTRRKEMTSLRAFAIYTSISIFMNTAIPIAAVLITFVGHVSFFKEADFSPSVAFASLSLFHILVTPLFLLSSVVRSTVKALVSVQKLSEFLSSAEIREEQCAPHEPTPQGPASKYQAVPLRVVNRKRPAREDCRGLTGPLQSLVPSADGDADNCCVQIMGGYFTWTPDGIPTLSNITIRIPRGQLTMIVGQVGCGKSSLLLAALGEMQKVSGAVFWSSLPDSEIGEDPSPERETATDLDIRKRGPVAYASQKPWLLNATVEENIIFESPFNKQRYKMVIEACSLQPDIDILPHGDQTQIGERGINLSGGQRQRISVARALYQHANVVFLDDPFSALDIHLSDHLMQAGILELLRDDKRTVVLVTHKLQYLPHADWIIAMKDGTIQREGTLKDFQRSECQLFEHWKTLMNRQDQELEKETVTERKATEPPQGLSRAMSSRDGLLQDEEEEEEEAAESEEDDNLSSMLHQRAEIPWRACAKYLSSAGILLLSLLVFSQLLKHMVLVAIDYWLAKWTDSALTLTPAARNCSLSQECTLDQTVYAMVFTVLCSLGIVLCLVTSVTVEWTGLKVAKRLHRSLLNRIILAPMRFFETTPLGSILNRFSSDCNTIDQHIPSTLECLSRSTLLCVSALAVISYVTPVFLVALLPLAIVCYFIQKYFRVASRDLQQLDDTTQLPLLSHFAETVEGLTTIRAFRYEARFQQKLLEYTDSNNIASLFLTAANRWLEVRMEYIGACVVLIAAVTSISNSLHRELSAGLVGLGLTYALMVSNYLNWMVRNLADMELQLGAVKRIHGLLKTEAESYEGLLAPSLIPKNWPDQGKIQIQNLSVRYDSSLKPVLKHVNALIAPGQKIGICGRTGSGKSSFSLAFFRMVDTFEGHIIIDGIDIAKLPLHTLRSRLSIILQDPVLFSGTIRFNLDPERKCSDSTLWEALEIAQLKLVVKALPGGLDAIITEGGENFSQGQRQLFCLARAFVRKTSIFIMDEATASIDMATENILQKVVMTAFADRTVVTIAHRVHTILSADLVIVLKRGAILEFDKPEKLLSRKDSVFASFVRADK

Q: What does the source list for `O=[N+]([O-])c1c(C(F)(F)F)n[nH]c1-c1ccc(C(F)(F)F)cc1C(F)(F)F`?
A: EC50 [1]: 540 nM; Max response [2]: 197%

Q: Which EC50 [1] does the source give for `O=[N+]([O-])c1c(-c2ccc(F)cc2F)n[nH]c1C(F)(F)F` here?
A: Its EC50 is 1150 nM.

Q: Which results are given for `O=[N+]([O-])c1ccc(-c2cc(C(F)(F)F)[nH]n2)cc1`?
A: EC50 [1]: > 30000 nM; Max response [3]: 8%

Q: For `O=[N+]([O-])c1ccc(-c2noc(C(F)(F)F)c2[N+](=O)[O-])cc1`, which EC50 [1] is on record?
A: The EC50 was greater than 30000 nM.

Q: For `CC1=Nc2ccc(Cl)cc2S(=O)(=O)N1`, which Max response [2] is on record?
A: Its Max response is 100%.

Q: Which results are given for `O=[N+]([O-])c1c(C(F)(F)F)n[nH]c1-c1ccccc1`?
A: EC50 [1]: 30000 nM; Max response [3]: 38%

Q: How did the Max response [2] turn out when `O=[N+]([O-])c1c(C(F)(F)F)n[nH]c1-c1ccc(F)cc1F` was run?
A: Its Max response is 113%.

Q: For `O=[N+]([O-])c1ccc(-c2[nH]nc(C(F)(F)F)c2[N+](=O)[O-])cc1`, which EC50 [1] is on record?
A: Its EC50 is 700 nM.

Q: And the Max response [2]?
A: The Max response was 94%.
